Results published in ChEMBL document CHEMBL2021854, “2-Aminopyrimidine based 4-aminoquinoline anti-plasmodial agents. Synthesis, biological activity, structure-activity relationship and mode of action studies” (Eur J Med Chem, 2012).

Tested on: Plasmodium falciparum
Experiment: Antiplasmodial activity chloroquine-sensitive Plasmodium falciparum 3D7 infected in human A+ erythrocytes assessed as inhibition of [3H]-hypoxanthine incorporation after 24 hrs by scintillation counting
Assay type: functional, organism-based
Settings: not given

SMILES	IC50
CCOC(=O)c1c(C)nc(NCCCCNc2ccnc3cc(Cl)ccc23)nc1C	0.0421 µM

Tested on: Plasmodium falciparum
Experiment: Antiplasmodial activity chloroquine-resistant Plasmodium falciparum K1 infected in human A+ erythrocytes assessed as inhibition of [3H]-hypoxanthine incorporation after 24 hrs by scintillation counting
Assay type: functional, organism-based
Settings: not given

SMILES	IC50
CCOC(=O)c1c(C)nc(NCCCCNc2ccnc3cc(Cl)ccc23)nc1C	1.66 µM

Tested on: Plasmodium falciparum
Experiment: Resistant factor, ratio of IC50 for chloroquine-resistant Plasmodium falciparum K1 to IC50 for chloroquine-sensitive Plasmodium falciparum 3D7
Assay type: functional
Settings: not given
In short: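 Resistance factor computed as IC50 against K1 divided by IC50 against 3D7, both from the [3H]hypoxanthine incorporation assay.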

SMILES	Ratio IC50
CCOC(=O)c1c(C)nc(NCCCCNc2ccnc3cc(Cl)ccc23)nc1C	39.422

Tested on: MDCK
Experiment: Cytotoxicity against MDCK cells assessed as cell viability by colorimetric formazan-based MTS assay
Design: species or system Canis lupus familiaris
Settings: dog, mdck
In short: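 Cytotoxicity on MDCK cells; 50% cytotoxic concentration from cell viability measured by colorimetric formazan-based MTS assay.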

SMILES	CC50
CCOC(=O)c1c(C)nc(NCCCCNc2ccnc3cc(Cl)ccc23)nc1C	0.8 µM

Tested on: not listed separately
Experiment: Cytotoxicity against MDCK cells assessed as minimum compound concentration required to causes microscopically detectable alteration of normal cell morphology
Assay type: cell-based, Canis lupus familiaris
Settings: dog
In short: (§1)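 Confluent, non-proliferating cell cultures were exposed to the compounds. The endpoint was the minimum concentration producing a microscopically detectable alteration of normal cell morphology.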

SMILES	MCC
CCOC(=O)c1c(C)nc(NCCCCNc2ccnc3cc(Cl)ccc23)nc1C	4 µM

Tested on: not listed separately
Experiment: Selectivity index, ratio of CC50 for MDCK cells to IC50 for chloroquine-resistant Plasmodium falciparum K1
Assay type: functional
Settings: not given
In short: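 Selectivity index computed as MTS-based CC50 on MDCK cells divided by IC50 against P. falciparum K1.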

SMILES	Ratio CC50/IC50
CCOC(=O)c1c(C)nc(NCCCCNc2ccnc3cc(Cl)ccc23)nc1C	0.48

Tested on: not listed separately
Experiment: Cytotoxicity against african green monkey Vero cells assessed as minimum compound concentration required to causes microscopically detectable alteration of normal cell morphology
Assay type: cell-based
Settings: chlorocebus sabaeus
In short: as §1

SMILES	MCC
CCOC(=O)c1c(C)nc(NCCCCNc2ccnc3cc(Cl)ccc23)nc1C	100 µM

Tested on: Human respirovirus 3
Experiment: Antiviral activity against Parainfluenza-3 virus infected in african green monkey Vero cells assessed as inhibition of virus-induced cytopathogenicity after 4 days
Assay type: functional, organism-based
Settings: Human respirovirus 3, Vero, 96 h
In short: (§2)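 Confluent HEL, Vero or HeLa monolayers were inoculated with 100 CCID50 of virus in the presence of varying concentrations of compound. Cytopathicity was scored when it reached completion in untreated, virus-infected control cultures.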

SMILES	EC50
CCOC(=O)c1c(C)nc(NCCCCNc2ccnc3cc(Cl)ccc23)nc1C	> 20 µM

Tested on: Mammalian orthoreovirus 1
Experiment: Antiviral activity against Reovirus-1 infected in african green monkey Vero cells assessed as inhibition of virus-induced cytopathogenicity after 4 days
Assay type: functional, organism-based
Settings: Mammalian orthoreovirus 1, Vero, 96 h
In short: as §2

SMILES	EC50
CCOC(=O)c1c(C)nc(NCCCCNc2ccnc3cc(Cl)ccc23)nc1C	> 20 µM

Tested on: Sindbis virus
Experiment: Antiviral activity against Sindbis virus infected in african green monkey Vero cells assessed as inhibition of virus-induced cytopathogenicity after 4 days
Assay type: functional, organism-based
Settings: 96 h
In short: as §2

SMILES	EC50
CCOC(=O)c1c(C)nc(NCCCCNc2ccnc3cc(Cl)ccc23)nc1C	> 20 µM

Tested on: Coxsackievirus B4
Experiment: Antiviral activity against Coxsackie virus B4 infected in african green monkey Vero cells assessed as inhibition of virus-induced cytopathogenicity after 4 days
Assay type: functional, organism-based
Settings: Enterovirus B, 96 h
In short: as §2

SMILES	EC50
CCOC(=O)c1c(C)nc(NCCCCNc2ccnc3cc(Cl)ccc23)nc1C	> 20 µM

Tested on: Punta Toro virus
Experiment: Antiviral activity against Punta Toro virus infected in african green monkey Vero cells assessed as inhibition of virus-induced cytopathogenicity after 4 days
Assay type: functional, organism-based
Settings: 96 h
In short: as §2

SMILES	EC50
CCOC(=O)c1c(C)nc(NCCCCNc2ccnc3cc(Cl)ccc23)nc1C	> 20 µM

Tested on: Human alphaherpesvirus 1
Experiment: Antiviral activity against HSV1 KOS infected in HEL cells assessed as inhibition of virus-induced cytopathogenicity after 4 days
Assay type: functional, organism-based
Settings: Human alphaherpesvirus 1, KOS, 96 h
In short: (§3)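 Confluent HEL or HeLa monolayers infected with 100 CCID50 of virus in the presence of varying compound concentrations.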

SMILES	EC50
CCOC(=O)c1c(C)nc(NCCCCNc2ccnc3cc(Cl)ccc23)nc1C	> 100 µM

Tested on: Human alphaherpesvirus 2
Experiment: Antiviral activity against HSV2 G infected in HEL cells assessed as inhibition of virus-induced cytopathogenicity after 4 days
Assay type: functional, organism-based
Settings: Human alphaherpesvirus 2, strain G, 96 h
In short: as §2

SMILES	EC50
CCOC(=O)c1c(C)nc(NCCCCNc2ccnc3cc(Cl)ccc23)nc1C	> 20 µM

Tested on: Vesicular stomatitis virus
Experiment: Antiviral activity against Vesicular stomatitis virus infected in HEL cells assessed as inhibition of virus-induced cytopathogenicity after 4 days
Assay type: functional, organism-based
Settings: 96 h
In short: as §3

SMILES	EC50
CCOC(=O)c1c(C)nc(NCCCCNc2ccnc3cc(Cl)ccc23)nc1C	> 100 µM

Tested on: Human alphaherpesvirus 1
Experiment: Antiviral activity against thymidine kinase-deficient acyclovir-resistant HSV1 KOS infected in HEL cells assessed as inhibition of virus-induced cytopathogenicity after 4 days
Assay type: functional, organism-based
Settings: Human alphaherpesvirus 1, KOS, 96 h
In short: as §3

SMILES	EC50
CCOC(=O)c1c(C)nc(NCCCCNc2ccnc3cc(Cl)ccc23)nc1C	> 100 µM

Tested on: not listed separately
Experiment: Cytotoxicity against human HEL cells assessed as minimum compound concentration required to causes microscopically detectable alteration of normal cell morphology
Assay type: cell-based
Settings: not given
In short: as §1

SMILES	MCC
CCOC(=O)c1c(C)nc(NCCCCNc2ccnc3cc(Cl)ccc23)nc1C	> 20 µM

Tested on: not listed separately
Experiment: Cytotoxicity against human HeLa cells assessed as minimum compound concentration required to causes microscopically detectable alteration of normal cell morphology
Assay type: cell-based
Settings: not given
In short: as §1

SMILES	MCC
CCOC(=O)c1c(C)nc(NCCCCNc2ccnc3cc(Cl)ccc23)nc1C	≥ 20 µM

Tested on: Vesicular stomatitis virus
Experiment: Antiviral activity against Vesicular stomatitis virus infected in HeLa cells assessed as inhibition of virus-induced cytopathogenicity after 4 days
Assay type: functional, organism-based
Settings: 96 h
In short: as §3

SMILES	EC50
CCOC(=O)c1c(C)nc(NCCCCNc2ccnc3cc(Cl)ccc23)nc1C	> 20 µM
